High-throughput results as filed in PubChem.
TAAR1 ag: human TAAR1 agonism. Q96RJ0. CHO RD-HGA16 TAAR1, Fluo-8 calcium fluorescence; vehicle wells 0%, saturating PEA agonist 100%. activation, % at 3 µM. 360,000 tested, 0.99% active;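 active means activation above the mean activation of all test compounds in the run plus 3 SD, cut at about 38% in these data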
Target sequence (Q96RJ0 whole entry, looked up): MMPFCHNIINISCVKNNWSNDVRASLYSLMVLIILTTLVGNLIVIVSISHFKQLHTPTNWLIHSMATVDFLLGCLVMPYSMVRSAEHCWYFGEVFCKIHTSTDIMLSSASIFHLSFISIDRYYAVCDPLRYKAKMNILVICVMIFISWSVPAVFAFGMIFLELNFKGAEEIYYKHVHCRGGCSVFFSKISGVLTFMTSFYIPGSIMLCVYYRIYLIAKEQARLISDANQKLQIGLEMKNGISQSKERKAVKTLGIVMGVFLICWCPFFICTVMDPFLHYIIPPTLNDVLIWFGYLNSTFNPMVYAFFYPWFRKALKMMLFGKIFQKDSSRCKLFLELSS
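System: CHO RD-HGA16 cells carrying human TAAR1 plus Gα16; Incubation: 17-24 h seeding, 75 min 37 °C dye, 30 min RT; Measured by: Fluo-8 fluorescence, 5 s baseline then 140 s kinetic read; Control set: DMSO and PEA EC100; Replication: single well for each compound.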
OX1R antag-1: antagonists of human orexin 1 receptor; CHO/OX1R cells, Fluo-8 calcium fluorescence, orexin A; O43613; inhibition, % at 5 µM; 330,000 tested, 0.43% active; AID 434989;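 active means inhibition above its plate's threshold, mean inhibition of all tested compounds on the plate plus 3 SD, cut at about 37% in these data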
CHO parental Ca: signal in parental CHO cells, OX1R antagonist counter-screen; inhibition, % at 5.6 µM; parental CHO-K1, ATP-induced calcium, Fluo-8 fluorescence; 330,000 tested, 0.63% active;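 active means inhibition above that plate's mean sample inhibition plus 3 SD, cut at about 26% in these data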
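Assay system: untransfected parental CHO cell line. Also added: ATP agonist challenge. Dosing: one dose, 5.6 µM nominal. Measured by: Fluo-8 fluorescence. Read-out: % inhibition. Benchmarks: ATP wells versus no-ATP DMSO wells. Repeats: no replicates.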
OX1R antag-2: OX1R (human) antagonism; AID 485270; inhibition, % at 6.6 µM; O43613; OX1R-expressing cells, FRET antagonist read-out; 330,000 tested, 1.8% active; in the data active means inhibition mostly above about 38%, no sharp cut-off; inactive means mostly below about 40%
GPR7 antagonist: blocks human GPR7 receptor signaling; AID 1861; GPR7-expressing cells, fluorescence antagonist assay; inhibition, % at 4.4 µM; 290,000 tested, 1.1% active; P48145; in the data active means inhibition above about 16%, passing the limit was not always enough;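 further: cells stimulated with the agonist NPW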
TAAR1 antag: human TAAR1 antagonism | Q96RJ0 | CHO RD-HGA16 TAAR1, Fluo-8 calcium fluorescence, antagonist | inhibition, % at 3 µM | 360,000 tested, 1.5% active | AID 624466;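 active means inhibition above a per-plate cutoff, the mean inhibition of test compounds on that plate plus 3 SD, cut at about 49% in these data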
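System: CHO RD-HGA16 cells bearing hTAAR1. Reagent: EC80 β-phenethylamine stimulus. Schedule: seeding 17-24 h prior, 75-min 37 °C, 30-min RT dye loading. Signal: Fluo-8 intracellular calcium dye fluorescence, real-time kinetic reads. Read-out: % inhibition from peak post-agonist over basal fluorescence ratio. Benchmarks: vehicle wells and EC80 agonist wells. Replicates: n of 1.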
Numbers stand for hits; . = inactive; / = no result given. Only some compounds are listed: those with a hit (about 4.6% of all), similar ones and a draw of the others.

SMILES | TAAR1 ag | OX1R antag-1 | CHO parental Ca | OX1R antag-2 | GPR7 antagonist | TAAR1 antag
O=C(N/N=C/C1CC2CCC1C2)c1ccc2c(c1)OCO2 (stereo not given) | . | . | . | . | . | .
CCc1cccc(NS(=O)(=O)c2c(C)nc3sc(CC)nn3c2=O)c1 | . | . | . | . | 20.8 | .
CCOC(=O)c1cccc(NC(=O)COc2nsnc2N2CCOCC2)c1 | . | . | . | . | . | 49.6
O=C(Nc1ccc(Cl)c(Cl)c1)N1CCCCCC1 | . | . | 33 | . | . | .
O=C(Nc1ccc(N2CCN(C(=O)c3ccccc3)CC2)cc1)c1ccc2c(c1)OCO2 | . | . | . | . | . | .
COC(=O)c1nn(-c2ccc(-c3ccccc3)cc2)cc1O | . | . | . | . | . | 52
COCCN1CCN(C(=O)c2ccc3c(c2)S(=O)(=O)c2ccccc2C3=O)CC1 | . | . | . | 66 | / | .
O=[N+]([O-])c1cc(NCCO)c(N2CCCCCC2)c2nonc12 | . | . | . | 46.0 | . | .
CC1CCCN(S(=O)(=O)c2cccc([N+](=O)[O-])c2)C1 (stereo not given) | . | . | . | . | . | .
CC(C)CC(N)c1csc(Nc2ccc(C(=O)N(C)Cc3ccccc3)cn2)n1 (stereo not given) | . | / | / | / | / | .
COc1ccccc1Nc1nc(NCCO)nc(N)c1[N+](=O)[O-] | . | . | . | . | . | .
C#CCOCCOCCOCCNc1nc(OC)nc(N2CCN(C(=O)[C@H](CCC(=O)O)n3cc(C(N)CO)nn3)CC2)n1 (stereo not given in full) | . | . | . | . | / | .
CC(=O)N1CCN(CC(=O)Nc2cc([N+](=O)[O-])ccc2Cl)CC1 | . | . | . | . | . | .
COC(=O)[C@]12C[C@H](CC(=O)NCCCCc3ccccc3)C(=O)N(Cc3ccc4c(c3)OCO4)C1=C[C@H](COCc1ccccc1)O[C@@H]2C | . | / | / | / | / | .
Fc1cc(F)c2nc(Nc3nc4cc5c(cc4s3)OCO5)sc2c1 | . | . | . | . | . | 61
Cc1nc(SC2CC(=O)N(c3ccccc3)C2=O)n[nH]1 (stereo not given) | . | . | . | . | . | .
CCOC(=O)c1c(C)[nH]c(C)c1S(=O)(=O)NCCc1ccc(SC)cc1 | . | . | . | . | . | .
C/C(=N/NC(=O)c1cccs1)c1ccc(N2CCOCC2)cc1 | . | . | . | . | . | .
O=C(CCCN1C(=O)/C(=C\c2ccccc2)SC1=S)N1CCOCC1 | . | 46 | 33 | . | / | .
O=C(O)CCc1ccc(S(=O)(=O)Nc2ccccc2N2CCCCC2)cc1 | . | . | . | . | / | .
COc1ccc(C(=O)N2CCc3ccccc32)cc1 | . | . | . | . | 17 | .
CCOc1cc(S(=O)(=O)N2CCN(CC)CC2)ccc1Cl | . | . | . | . | . | .
CC(=O)c1ccc(-c2nnc(CCC(=O)N(C)Cc3cccc4cnccc34)o2)s1 | . | . | . | 35 | . | .
CNC(=O)c1ccc(NC(=O)Nc2ccccc2)cc1 | 40 | . | . | . | . | .
C=CCOC(=O)Nc1nc(CCNC(=O)OC(C)(C)C)c(C(=O)OC)s1 | . | / | / | / | / | .
SMILES | TAAR1 ag | OX1R antag-1 | CHO parental Ca | OX1R antag-2 | GPR7 antagonist | TAAR1 antag
S=C(NCc1ccccc1)N1CCn2cccc2C1c1cccnc1 (stereo not given) | . | / | / | / | . | .
CC(SCc1ccccc1)C(=O)N/N=C/c1ccc(OCC(=O)NCc2ccco2)cc1 (stereo not given) | . | . | . | 56 | . | .
CN(C)C(=O)c1noc2cc([N+](=O)[O-])ccc12 | . | . | . | 52.4 | . | .
Cn1ncc(Cl)c1C(=O)N1CCN(C23CC4CC(CC(C4)C2)C3)CC1 | . | . | . | . | . | .
Cc1cc(/C=C2\SC(=S)N(Cc3ccco3)C2=O)c(C)n1-c1ccccc1 | . | . | . | . | . | .
CC(=O)c1c(O)cc(O)c(C(C)=O)c1O | / | . | 57 | 72 | / | /
